Data on 32 compounds can be found in ChEMBL document CHEMBL4610036, “Discovery of small molecule antagonists of chemokine receptor CXCR6 that arrest tumor growth in SK-HEP-1 mouse xenografts as a model of hepatocellular carcinoma” (Bioorg Med Chem Lett, 2020).

The term IC50 denotes the concentration needed to halve the response being measured. As a reminder, the inhibition is the relative decrease from the control value, in per cent.

The target in test [1] is T1, C-X-C chemokine receptor type 6 (Homo sapiens, UniProt O00574). Briefly: Antagonist activity at Prolink-tagged human CXCR6 receptor assessed as inhibition of CXCL16-induced beta-arrestin recruitment by DiscoveRx cell based assay. (In general: Recruitment of arrestin is a read-out of receptor activation apart from second messengers.)
Target sequence in this assay (O00574 whole entry): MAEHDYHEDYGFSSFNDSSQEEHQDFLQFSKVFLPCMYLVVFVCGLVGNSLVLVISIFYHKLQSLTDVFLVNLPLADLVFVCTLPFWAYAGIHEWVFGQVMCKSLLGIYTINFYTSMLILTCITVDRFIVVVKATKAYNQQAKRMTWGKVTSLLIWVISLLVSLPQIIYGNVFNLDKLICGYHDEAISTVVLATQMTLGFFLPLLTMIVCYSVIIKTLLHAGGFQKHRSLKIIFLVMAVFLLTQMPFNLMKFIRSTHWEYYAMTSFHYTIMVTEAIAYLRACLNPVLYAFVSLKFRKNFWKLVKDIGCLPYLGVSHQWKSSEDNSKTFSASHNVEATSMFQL
The target of test [2] is T1, C-X-C chemokine receptor type 6. In words: Antagonist activity at Prolink-tagged human CXCR6 receptor assessed as inhibition of forskolin-induced cAMP accumulation by DiscoveRx cell based assay. The test is classed as functional. The method in brief:
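Lance Ultra TR-FRET cAMP assay in CXCR6 β-arrestin cells, 500 cells/well in OptiMEM/2% FBS, grown overnight. Compound added, then forskolin (2.5 mM stock) in HBSS/HEPES/BSA/RO-20-1724 with or without 20 nM CXCL16, 30 min at room temperature. Eu-cAMP tracer and ULight anti-cAMP antibody added, read after 30 min. Curve fit with Hill slope 1; ≥2 independent runs.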
(Cyclic AMP is a second messenger, typically raised through Gs and lowered through Gi signalling.)
Target sequence in this assay (O00574 whole entry): as above

The target is the same in test [3]. Briefly: Antagonist activity at Prolink-tagged human CXCR6 receptor assessed as inhibition of CXCL16-induced beta-arrestin recruitment by DiscoveRx cell based assay relative to control. On the set-up: concentration or dose not given beside the values. The method in brief: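 CXCR6 β-arrestin cells in assay media without G418/hygromycin, 800 cells/well, grown overnight at 37 °C; compounds added acoustically (DMSO ≤0.3%), then 20 nM CXCL16 (final) for 90 min at 37 °C. PathHunter luminescence read. Normalized between CXCL16-alone and no-ligand wells; four-parameter fit with Hill slope fixed at 1; at least two runs on different days, averaged pIC50 ± SD.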
Target sequence in this assay (O00574 whole entry, looked up): as the sequence (O00574 whole entry) above

For test [4] the target is unchanged. Briefly: Antagonist activity at Prolink-tagged human CXCR6 receptor assessed as inhibition of forskolin-induced cAMP accumulation by DiscoveRx cell based assay relative to control. Type of test: functional. On the set-up: concentration or dose not given beside the values. Summed up: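 CXCR6 β-arrestin cells in OptiMEM with 2% FBS, 500 cells/well, grown overnight; compounds added, then forskolin with 20 nM CXCL16 (stock concentrations) in HBSS/HEPES/BSA with RO-20-1724, 30 min at room temperature. cAMP read by LANCE Ultra TR-FRET after a further 30 min. Hill slope fixed at 1; at least two runs on different days, averaged pIC50 ± SD.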
Target sequence in this assay (O00574 whole entry, looked up): as the sequence (O00574 whole entry) above

Active and inactive are the calls of the source. No cut-off for these calls is given here. A value given as a limit tells only on which side of the number the result lay.

Turning to `COc1cc(C(=O)N[C@@H]2C[C@H]3CCC[C@@H](C2)N3Cc2nc3ccccc3s2)cc(OC)c1OC`, the IC50 in test [1] is 0.3 µM; in test [2], 7.9 µM. For the same compound, the inhibition in test [3] (concentration not given here) was determined as 101%; in test [4] (concentration not given here), 85%.
Take `COc1cc(C(=O)NC2CCN(CC(=O)Nc3ccccc3)CC2)cc(OC)c1OC`: the IC50 in test [1] and in test [2] was more than 40 µM in each case. In addition, the inhibition entry in test [3] and in test [4] was “inactive” throughout.
Regarding `COc1cc(C(=O)N[C@@H]2C[C@H]3CCC[C@@H](C2)N3Cc2nc3ccccc3o2)cc(OC)c1OC`, the IC50 in test [1] is 6.9 µM; in test [2], more than 50 µM. In addition, the inhibition in test [3] (concentration not given here) was determined as 83%; in test [4] (concentration not given here) it was 26%.
The matching figures for `COc1cc(C(=O)N[C@@H]2C[C@H]3CCC[C@@H](C2)N3Cc2nc3cccc(Cl)c3s2)cc(OC)c1OC`: 0.26 µM, 8.9 µM, 102% and 93%.
Take `COc1cc(C(=O)N[C@@H]2C[C@H]3CCC[C@@H](C2)N3Cc2ccc(Cl)cc2)cc(OC)c1OC`: the IC50 was 23.7 µM in test [1] and 38.6 µM in test [2]. Moreover, the inhibition in test [3] (concentration not given here) came to 90%; in test [4] (concentration not given here), 58%.
The matching figures for `COc1cc(C(=O)N[C@@H]2C[C@H]3CCC[C@@H](C2)N3CC(=O)Nc2ccccc2C(F)(F)F)cc(OC)c1OC`: 0.64 µM, 7.9 µM, 101% and 105%.
The matching figures for `COc1cc(C(=O)N[C@@H]2C[C@H]3CCC[C@@H](C2)N3CC(=O)Nc2ccccc2C)cc(OC)c1OC`: 0.79 µM, 9.3 µM, 104% and 101%.
For `COc1cc(C(=O)N[C@@H]2C[C@H]3CCC[C@@H](C2)N3CC(=O)Nc2cccc(F)c2)cc(OC)c1OC` the same measures were 0.84 µM, 8.5 µM, 104% and 103%.
Take `COc1cc(C(=O)N[C@@H]2C[C@H]3CCC[C@@H](C2)N3Cc2nc3cc(Cl)ccc3s2)cc(OC)c1OC`: the half-inhibitory concentration (IC50) was determined as 0.17 µM in test [1] and 3.2 µM in test [2]. The inhibition in test [3] (concentration not given here) came out at 100%; in test [4] (concentration not given here) it was 90%.
Regarding `COc1ccc(NC(=O)CN2[C@@H]3CCC[C@H]2C[C@H](NC(=O)c2cc(OC)c(OC)c(OC)c2)C3)cc1`, the IC50 is 19 µM in test [1] and more than 40 µM in test [2]. Also, the inhibition in test [3] (concentration not given here) is 76%. For the same compound, the inhibition entry in test [4] is “inactive”.
Turning to `COc1cc(OC)cc(C(=O)N[C@@H]2C[C@H]3CCC[C@@H](C2)N3CC(=O)Nc2ccc(Cl)cc2)c1`, the IC50 in test [1] and in test [2] was more than 40 µM throughout. Moreover, the inhibition result in test [3] and in test [4] was “inactive” in each case.
Turning to `COc1cccc(CN2[C@@H]3CCC[C@H]2C[C@H](NC(=O)c2cc(OC)c(OC)c(OC)c2)C3)c1`, the IC50 in test [1] and in test [2] was more than 50 µM each time. For the same compound, the inhibition entry in test [3] and in test [4] was “inactive” throughout.
Regarding `COc1cccc(NC(=O)CN2[C@@H]3CCC[C@H]2C[C@H](NC(=O)c2cc(OC)c(OC)c(OC)c2)C3)c1`, the IC50 in test [1] was 5.8 µM; in test [2], 51 µM. Also, the figures for the inhibition in test [3] (concentration not given here) and in test [4] (concentration not given here) were 96% and 93%, respectively.
Turning to `COc1cc(C(=O)N[C@@H]2C[C@H]3CCC[C@@H](C2)N3CC(=O)Nc2c(Cl)cccc2Cl)cc(OC)c1OC`, the IC50 is 38.2 µM in test [1] and more than 40 µM in test [2]. Besides, the inhibition in test [3] (concentration not given here) was found to be 57%. For the same compound, in test [4], the inhibition result is “inactive”.
As to `COc1cc(C(=O)N[C@H]2C[C@H]3CCC[C@@H](C2)N3CC(=O)Nc2ccccc2)cc(OC)c1OC`, the values for the IC50 in test [1] and in test [2] were more than 40 µM and 40.9 µM, respectively. In addition, in test [3], the inhibition result was “inactive”. In addition, in test [4] (concentration not given here), the inhibition was found to be 70%.
Take `COc1cc(C(=O)N[C@@H]2C[C@H]3CCC[C@@H](C2)N3Cc2nc3c(Br)cccc3s2)cc(OC)c1OC`: the figures for the IC50 in test [1] and in test [2] were 0.08 µM and 1 µM, respectively. The inhibition in test [3] (concentration not given here) is 102%; in test [4] (concentration not given here), 91%.
As for `COc1ccccc1CN1[C@@H]2CCC[C@H]1C[C@H](NC(=O)c1cc(OC)c(OC)c(OC)c1)C2`, the IC50 in test [1] and in test [2] was more than 50 µM throughout. In addition, the inhibition result in test [3] and in test [4] was “inactive” in each case.
Take `COc1cc(C(=O)N[C@@H]2C[C@H]3CCC[C@@H](C2)N3CC(=O)Nc2cc(Cl)cc(Cl)c2)cc(OC)c1OC`: the results for the 50% inhibitory concentration (IC50) in test [1] and in test [2] were 0.31 µM and 1.3 µM, respectively. Further, the inhibition came to 104% in test [3] (concentration not given here) and 96% in test [4] (concentration not given here).
Turning to `COc1cc(C(=O)N[C@@H]2C[C@H]3CCC[C@@H](C2)N3CC(=O)Nc2cccc(C)c2)cc(OC)c1OC`, the IC50 in test [1] worked out at 1.8 µM; in test [2], 17.9 µM. In addition, the figures for the inhibition in test [3] (concentration not given here) and in test [4] (concentration not given here) were 102% and 92%, respectively.
In the case of `O=C(CN1[C@@H]2CCC[C@H]1C[C@H](NC(=O)c1ccc3c(c1)OCO3)C2)Nc1ccc(Cl)cc1`, the IC50 in test [1] was more than 40 µM; in test [2], 5.3 µM. Also, the inhibition result in test [3] was “inactive”. For the same compound, the inhibition in test [4] (concentration not given here) came to 84%.
Turning to `COc1cc(C(=O)N[C@@H]2C[C@H]3CCC[C@@H](C2)N3CC(=O)Nc2ccccc2Br)cc(OC)c1OC`, the half-maximal inhibitory concentration (IC50) in test [1] is 0.16 µM; in test [2], 0.9 µM. The inhibition is 105% in test [3] (concentration not given here) and 104% in test [4] (concentration not given here).
With `COc1cc(C(=O)N[C@@H]2C[C@H]3CCC[C@@H](C2)N3CC(=O)Nc2ccc(C)cc2)cc(OC)c1OC`, the IC50 in test [1] was 9.5 µM; in test [2] it was more than 40 µM. In addition, the inhibition in test [3] (concentration not given here) is 100%. Further, the inhibition entry in test [4] was “inactive”.
As for `COc1cc(C(=O)N[C@@H]2C[C@H]3CCC[C@@H](C2)N3CC(=O)Nc2ccc(Cl)c(Cl)c2)cc(OC)c1OC`, the IC50 in test [1] is 0.35 µM; in test [2], 1.8 µM. Besides, the inhibition in test [3] (concentration not given here) worked out at 103%; in test [4] (concentration not given here), 101%.
With `COc1cc(C(=O)N[C@@H]2C[C@H]3CCC[C@@H](C2)N3Cc2cc3ccccc3[nH]2)cc(OC)c1OC`, the IC50 in test [1] was 23.7 µM; in test [2] it was more than 50 µM. In addition, the inhibition in test [3] (concentration not given here) worked out at 64%. Moreover, in test [4], the inhibition result is “inactive”.
As for `COc1cc(C(=O)N[C@@H]2C[C@H]3CCC[C@@H](C2)N3Cc2nc3c(C)cccc3s2)cc(OC)c1OC`, the figures for the half-maximal inhibitory concentration (IC50) in test [1] and in test [2] were 0.25 µM and 4.8 µM, respectively. The inhibition in test [3] (concentration not given here) was determined as 100%; in test [4] (concentration not given here) it was 86%.
Consider `COc1cc(C(=O)N[C@@H]2C[C@H]3CCC[C@@H](C2)N3CC(=O)Nc2ccccc2F)cc(OC)c1OC`, for which the IC50 in test [1] worked out at 0.62 µM; in test [2], 6.5 µM. Besides, the inhibition in test [3] (concentration not given here) came to 103%; in test [4] (concentration not given here), 99%.
For `CCOC(=O)c1ccccc1NC(=O)CN1[C@@H]2CCC[C@H]1C[C@H](NC(=O)c1cc(OC)c(OC)c(OC)c1)C2` the same measures were 1.6 µM, 6.9 µM, 79% and 96%.
Regarding `COc1ccc(C(=O)N[C@@H]2C[C@H]3CCC[C@@H](C2)N3CC(=O)Nc2ccc(Cl)cc2)cc1OC`, the 50% inhibitory concentration (IC50) in test [1] and in test [2] was more than 40 µM throughout. Further, the inhibition result in test [3] and in test [4] was “inactive” each time.
As for `COc1cc(C(=O)N[C@@H]2C[C@H]3CCC[C@@H](C2)N3Cc2nc3ccc(Cl)cc3s2)cc(OC)c1OC`, the IC50 amounted to 0.27 µM in test [1] and 14 µM in test [2]. Besides, the inhibition was 103% in test [3] (concentration not given here) and 83% in test [4] (concentration not given here).
On to `COc1cc(C(=O)N[C@@H]2C[C@H]3CCC[C@@H](C2)N3CC(=O)Nc2cccc(Cl)c2)cc(OC)c1OC`, for which the IC50 in test [1] is 0.41 µM; in test [2] it was 4.3 µM. Moreover, the inhibition was 105% in test [3] (concentration not given here) and 97% in test [4] (concentration not given here).
For `COc1cc(C(=O)N[C@@H]2C[C@H]3CCC[C@@H](C2)N3CC(=O)Nc2ccc(Cl)cc2Cl)cc(OC)c1OC` the same measures were 0.16 µM, 0.9 µM, 105% and 105%.
For `COc1cc(C(=O)N[C@@H]2C[C@H]3CC[C@@H](C2)N3CC(=O)Nc2ccccc2)cc(OC)c1OC`, the IC50 in test [2] was more than 40 µM. Also, in test [3] (concentration not given here), the inhibition amounted to 63%. Moreover, the inhibition result in test [4] is “inactive”.
